Results taken from ChEMBL document CHEMBL1153560, “In vitro activities of doripenem and six comparator drugs against 423 aerobic and anaerobic bacterial isolates from infected diabetic foot wounds” (2008).
Values after ≈ are worked out from the molar mass of the structure shown.

Tests used:
Type in all cases: functional
Escherichia coli [1] = experiment: Antibacterial activity against Escherichia coli isolated from patient with diabetic foot infection assessed as percent resistant isolates after 18 to 24 hrs by broth microdilution method
Summary of the method: (§1)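 Aerobes subcultured on Trypticase soy blood agar, then broth microdilution in cation-adjusted Mueller-Hinton broth. Trays prepared in-house with twofold dilutions and stored at −70°C. Overnight colonies suspended to about 5 × 10^5 CFU/ml final. Read after 18 to 24 h at 37°C. QC strains included S. aureus ATCC 29213 and E. coli ATCC 25922.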

Klebsiella aerogenes = experiment: Antibacterial activity against Enterobacter aerogenes isolated from patient with diabetic foot infection assessed as percent resistant isolates after 18 to 24 hrs by broth microdilution method; summary of the method: as §1
Klebsiella pneumoniae [2] = experiment: Antibacterial activity against Klebsiella pneumoniae isolated from patient with diabetic foot infection assessed as percent resistant isolates after 18 to 24 hrs by broth microdilution method; summary of the method: as §1
Providencia rettgeri = experiment: Antibacterial activity against Proteus rettgeri isolated from patient with diabetic foot infection assessed as percent resistant isolates after 18 to 24 hrs by broth microdilution method; summary of the method: as §1
Pseudomonas aeruginosa = experiment: Antibacterial activity against Pseudomonas aeruginosa isolated from patient with diabetic foot infection assessed as percent resistant isolates after 18 to 24 hrs by broth microdilution method; summary of the method: as §1
[3] = system: Corynebacterium aurimucosum; experiment: Antibacterial activity against Corynebacterium aurimucosum isolated from patient with diabetic foot infection assessed as percent resistant isolates after 48 hrs by broth microdilution method
Summary of the method: (§2)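 Isolates subcultured on Trypticase soy blood agar. Broth microdilution in cation-adjusted Mueller-Hinton broth with lysed horse blood, using in-house twofold dilution trays stored at −70°C. Inoculum from overnight colonies at about 5 × 10^5 CFU/ml final. Read after 18 to 24 h at 37°C, up to 48 h for some Corynebacterium strains.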

[4] = system: Corynebacterium minutissimum; experiment: Antibacterial activity against Corynebacterium minutissimum isolated from patient with diabetic foot infection assessed as percent resistant isolates after 48 hrs by broth microdilution method; summary of the method: as §2
[5] = system: Corynebacterium urealyticum; experiment: Antibacterial activity against Corynebacterium urealyticum isolated from patient with diabetic foot infection assessed as percent resistant isolates after 48 hrs by broth microdilution method; summary of the method: as §2
[6] = system: Streptococcus dysgalactiae subsp. equisimilis; experiment: Antibacterial activity against Streptococcus dysgalactiae subsp. equisimilis isolated from patient with diabetic foot infection after 18 to 24 hrs by broth microdilution method
Summary of the method: (§3)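 Streptococcal isolates were subcultured on Trypticase soy blood agar. Broth microdilution used cation-adjusted Mueller-Hinton broth with lysed horse blood, in in-house trays of serial twofold drug dilutions stored at −70°C. Overnight colonies were suspended to a final inoculum of approximately 5 × 10^5 CFU/ml. MIC was read after 18 to 24 h incubation at 37°C.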

Streptococcus pyogenes [7] = experiment: Antibacterial activity against Streptococcus pyogenes isolated from patient with diabetic foot infection after 18 to 24 hrs by broth microdilution method; summary of the method: as §3
Staphylococcus aureus [8] = experiment: Antibacterial activity against methicillin-resistant Staphylococcus aureus isolated from patient with diabetic foot infection assessed as percent resistant isolates after 18 to 24 hrs by broth microdilution method
Summary of the method: (§4)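 Isolates grown on Trypticase soy blood agar, then tested by broth microdilution in unsupplemented cation-adjusted Mueller-Hinton broth. In-house trays held serial twofold drug dilutions and were stored at −70°C. Overnight colonies were suspended to a final inoculum near 5 × 10^5 CFU/ml, and trays read after 18–24 h at 37°C. QC strains: S. aureus ATCC 29213, E. coli ATCC 25922.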

Staphylococcus aureus [9] = experiment: Antibacterial activity against methicillin-sensitive Staphylococcus aureus isolated from patient with diabetic foot infection assessed as percent resistant isolates after 18 to 24 hrs by broth microdilution method; summary of the method: as §4
[10] = system: Staphylococcus epidermidis; experiment: Antibacterial activity against Staphylococcus epidermidis isolated from patient with diabetic foot infection assessed as percent resistant isolates after 18 to 24 hrs by broth microdilution method; summary of the method: as §1
[11] = system: Staphylococcus lugdunensis; experiment: Antibacterial activity against Staphylococcus lugdunensis isolated from patient with diabetic foot infection assessed as percent resistant isolates after 18 to 24 hrs by broth microdilution method; summary of the method: as §1
[12] = system: Streptococcus dysgalactiae subsp. equisimilis; experiment: Antibacterial activity against Streptococcus dysgalactiae subsp. equisimilis isolated from patient with diabetic foot infection assessed as percent resistant isolates after 18 to 24 hrs by broth microdilution method
Summary of the method: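 Streptococci subcultured on Trypticase soy blood agar and tested by broth microdilution in cation-adjusted Mueller-Hinton broth with lysed horse blood. In-house twofold dilution trays stored at −70°C. About 5 × 10^5 CFU/ml final inoculum from overnight colonies. Read after 18 to 24 h at 37°C.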

Streptococcus pyogenes [13] = experiment: Antibacterial activity against Streptococcus pyogenes isolated from patient with diabetic foot infection assessed as percent resistant isolates after 18 to 24 hrs by broth microdilution method
Summary of the method: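 Isolates subcultured on Trypticase soy blood agar. MICs by broth microdilution in cation-adjusted Mueller-Hinton broth with lysed horse blood, in in-house trays of serial twofold drug dilutions stored at −70°C. Colonies from overnight growth were suspended to a final inoculum of about 5 × 10^5 CFU/ml. Read after 18–24 h at 37°C.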

Escherichia coli [14] = experiment: Antibacterial activity against Escherichia coli isolated from patient with diabetic foot infection after 18 to 24 hrs by broth microdilution method
Summary of the method: (§5)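 Isolates were subcultured on Trypticase soy blood agar and tested by broth microdilution in cation-adjusted Mueller-Hinton broth. In-house trays of twofold drug dilutions were stored at −70°C. Overnight colonies gave a final inoculum of about 5 × 10^5 CFU/ml. Plates were read after 18 to 24 h at 37°C.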

Klebsiella pneumoniae [15] = experiment: Antibacterial activity against Klebsiella pneumoniae isolated from patient with diabetic foot infection after 18 to 24 hrs by broth microdilution method; summary of the method: as §5
Corynebacterium jeikeium = experiment: Antibacterial activity against Corynebacterium jeikeium isolated from patient with diabetic foot infection after 48 hrs by broth microdilution method
Summary of the method: (§6)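 Isolates were subcultured on Trypticase soy blood agar. Broth microdilution used cation-adjusted Mueller-Hinton broth with lysed horse blood, in-house trays of twofold drug dilutions stored at −70°C. Colonies from overnight growth gave a final inoculum of about 5 × 10^5 CFU/ml. Trays were read after 18 to 24 h at 37°C, up to 48 h for some strains.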

[16] = system: Corynebacterium minutissimum; experiment: Antibacterial activity against Corynebacterium minutissimum isolated from patient with diabetic foot infection after 48 hrs by broth microdilution method; summary of the method: as §6
[17] = system: Corynebacterium urealyticum; experiment: Antibacterial activity against Corynebacterium urealyticum isolated from patient with diabetic foot infection after 48 hrs by broth microdilution method; summary of the method: as §6
Corynebacterium xerosis = experiment: Antibacterial activity against Corynebacterium xerosis isolated from patient with diabetic foot infection after 48 hrs by broth microdilution method; summary of the method: as §6
Staphylococcus aureus [18] = experiment: Antibacterial activity against methicillin-resistant Staphylococcus aureus isolated from patient with diabetic foot infection after 18 to 24 hrs by broth microdilution method; summary of the method: as §4
Staphylococcus aureus [19] = experiment: Antibacterial activity against methicillin-sensitive Staphylococcus aureus isolated from patient with diabetic foot infection after 18 to 24 hrs by broth microdilution method
Summary of the method: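 Subcultured on Trypticase soy blood agar, then broth microdilution in cation-adjusted Mueller-Hinton broth. Trays were made in-house with serial twofold drug dilutions and stored at −70°C. Inoculum was colonies from overnight growth, final approximately 5 × 10^5 CFU/ml. MIC was read after 18 to 24 h at 37°C. QC strains: S. aureus ATCC 29213 and E. coli ATCC 25922.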

| SMILES | MIC50 [6] | MIC90 [6] | MIC50 (Streptococcus pyogenes [7]) | MIC90 (Streptococcus pyogenes [7]) | Activity (Staphylococcus aureus [8]) | Activity (Staphylococcus aureus [9]) | Activity [10] | Activity [11] | Activity [12] | Activity (Streptococcus pyogenes [13]) | MIC50 (Corynebacterium jeikeium) | MIC90 (Corynebacterium jeikeium) | MIC50 [16] | MIC90 [16] | MIC50 [17] | MIC90 [17] | MIC50 (Corynebacterium xerosis) | MIC90 (Corynebacterium xerosis) | MIC50 (Staphylococcus aureus [18]) | MIC90 (Staphylococcus aureus [18]) | also measured |
| --- | --- | --- | --- | --- | --- | --- | --- | --- | --- | --- | --- | --- | --- | --- | --- | --- | --- | --- | --- | --- | --- |
| C[C@@H](O)[C@H]1C(=O)N2C(C(=O)O)=C(S[C@@H]3CN[C@H](C(=O)N(C)C)C3)[C@H](C)[C@H]12 [MEROPENEM] | ≤ 0.015 µg/mL | ≤ 0.015 µg/mL | ≤ 0.015 µg/mL | ≤ 0.015 µg/mL | 100% | 0% | 67% | 0% | 0% | 0% | 1 µg/mL (≈ 2.61 µM) | 16 µg/mL (≈ 41.7 µM) | 1 µg/mL (≈ 2.61 µM) | 16 µg/mL (≈ 41.7 µM) | 1 µg/mL (≈ 2.61 µM) | 16 µg/mL (≈ 41.7 µM) | 0.125 µg/mL (≈ 0.326 µM) | 0.25 µg/mL (≈ 0.652 µM) | 2 µg/mL (≈ 5.22 µM) | 16 µg/mL (≈ 41.7 µM) | Activity (Escherichia coli [1]): 0%; Activity (Klebsiella aerogenes): 0%; Activity (Klebsiella pneumoniae [2]): 0%; Activity (Providencia rettgeri): 0%; Activity (Pseudomonas aeruginosa): 7%; Activity [3]: 20%; Activity [4]: 20%; Activity [5]: 20%; MIC50 (Escherichia coli [14]): 0.03 µg/mL (≈ 0.0782 µM); MIC90 (Escherichia coli [14]): 0.03 µg/mL (≈ 0.0782 µM); MIC50 (Klebsiella pneumoniae [15]): 0.03 µg/mL (≈ 0.0782 µM); MIC90 (Klebsiella pneumoniae [15]): 0.06 µg/mL (≈ 0.156 µM); MIC50 (Staphylococcus aureus [19]): 0.06 µg/mL (≈ 0.156 µM); MIC90 (Staphylococcus aureus [19]): 0.125 µg/mL (≈ 0.326 µM) |
| C[C@@H](O)[C@H]1C(=O)N2C(C(=O)O)=C(S[C@@H]3CN[C@H](CNS(N)(=O)=O)C3)[C@H](C)[C@H]12 [DORIPENEM] | ≤ 0.015 µg/mL | ≤ 0.015 µg/mL | ≤ 0.015 µg/mL | ≤ 0.015 µg/mL | 100% | 0% | 67% | 0% | 0% | 0% | 1 µg/mL (≈ 2.38 µM) | 8 µg/mL (≈ 19 µM) | 1 µg/mL (≈ 2.38 µM) | 8 µg/mL (≈ 19 µM) | 1 µg/mL (≈ 2.38 µM) | 8 µg/mL (≈ 19 µM) | 0.125 µg/mL (≈ 0.297 µM) | 0.25 µg/mL (≈ 0.595 µM) | 0.5 µg/mL (≈ 1.19 µM) | 8 µg/mL (≈ 19 µM) | Activity (Escherichia coli [1]): 0%; Activity (Klebsiella aerogenes): 0%; Activity (Klebsiella pneumoniae [2]): 0%; Activity (Providencia rettgeri): 0%; Activity (Pseudomonas aeruginosa): 7%; MIC50 (Escherichia coli [14]): 0.03 µg/mL (≈ 0.0713 µM); MIC90 (Escherichia coli [14]): 0.03 µg/mL (≈ 0.0713 µM); MIC50 (Klebsiella pneumoniae [15]): 0.06 µg/mL (≈ 0.143 µM); MIC90 (Klebsiella pneumoniae [15]): 0.125 µg/mL (≈ 0.297 µM); MIC50 (Staphylococcus aureus [19]): 0.03 µg/mL (≈ 0.0713 µM); MIC90 (Staphylococcus aureus [19]): 0.03 µg/mL (≈ 0.0713 µM) |
| C[C@@H](O)[C@H]1C(=O)N2C(C(=O)O)=C(S[C@@H]3CN[C@H](C(=O)Nc4cccc(C(=O)O)c4)C3)[C@H](C)[C@H]12 [ERTAPENEM] | ≤ 0.015 µg/mL | ≤ 0.015 µg/mL | ≤ 0.015 µg/mL | ≤ 0.015 µg/mL | 100% | 0% | 67% | 0% | 0% | 0% | 1 µg/mL (≈ 2.1 µM) | 32 µg/mL (≈ 67.3 µM) | 1 µg/mL (≈ 2.1 µM) | 32 µg/mL (≈ 67.3 µM) | 1 µg/mL (≈ 2.1 µM) | 32 µg/mL (≈ 67.3 µM) | 0.5 µg/mL (≈ 1.05 µM) | 1 µg/mL (≈ 2.1 µM) | 2 µg/mL (≈ 4.21 µM) | > 32 µg/mL | Activity (Escherichia coli [1]): 0%; Activity (Klebsiella aerogenes): 0%; Activity (Klebsiella pneumoniae [2]): 0%; Activity (Providencia rettgeri): 0%; MIC50 (Escherichia coli [14]): ≤ 0.015 µg/mL; MIC90 (Escherichia coli [14]): 0.06 µg/mL (≈ 0.126 µM); MIC50 (Klebsiella pneumoniae [15]): ≤ 0.015 µg/mL; MIC90 (Klebsiella pneumoniae [15]): ≤ 0.015 µg/mL; MIC50 (Staphylococcus aureus [19]): 0.125 µg/mL (≈ 0.263 µM); MIC90 (Staphylococcus aureus [19]): 0.25 µg/mL (≈ 0.526 µM) |
| CCC[C@@H]1C[C@@H](C(=O)N[C@@H]([C@H]2O[C@H](SC)[C@H](O)[C@@H](O)[C@H]2O)[C@H](C)Cl)N(C)C1 [CLINDAMYCIN] | 0.125 µg/mL (≈ 0.294 µM) | > 64 µg/mL | 0.125 µg/mL (≈ 0.294 µM) | > 64 µg/mL | 39% | 0% | 33% | 13% | 13% | 13% | > 64 µg/mL | > 64 µg/mL | > 64 µg/mL | > 64 µg/mL | > 64 µg/mL | > 64 µg/mL | 2 µg/mL (≈ 4.71 µM) | > 64 µg/mL | 0.125 µg/mL (≈ 0.294 µM) | > 64 µg/mL | Activity [3]: 100%; Activity [4]: 100%; Activity [5]: 100%; MIC50 (Staphylococcus aureus [19]): 0.125 µg/mL (≈ 0.294 µM); MIC90 (Staphylococcus aureus [19]): 0.25 µg/mL (≈ 0.588 µM) |
